Measurements: ChEMBL document CHEMBL1649328, “Assessment of pandemic and seasonal influenza A (H1N1) virus susceptibility to neuraminidase inhibitors in three enzyme activity inhibition assays” (Antimicrob Agents Chemother, 2010)

Experiments:
[1] = test system: Influenza A virus; assay: Ratio of IC50 for influenza A (A/Osaka/180/2009 (H1N1)) virus harboring neuraminidase H275Y mutant to IC50 for influenza A (A/Washington/29/2009 (H1N1)) virus expressing wild type enzyme by fetuin substrate based colorimetric assay; format: functional
In short: (§1)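 Colorimetric NA inhibition using a virus dilution that gave 0.4–0.8 OD549. Virus preincubated 1 h at 37°C with half-log inhibitor dilutions (0.03–1,000 nM final) in MES/CaCl2 pH 6.0 buffer. Fetuin (5.5 mg/ml final) then added for 18 h at 37°C. Released sialic acid detected by periodate oxidation and thiobarbituric acid, butanol extraction, read at 549 nm. IC50 curve-fitted, ≥2 experiments. Ratio is variant IC50 over wild-type reference IC50.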

[2] = test system: Influenza A virus; assay: Ratio of IC50 for influenza A (A/Osaka/180/2009 (H1N1)) virus harboring neuraminidase H275Y mutant to IC50 for influenza A (A/Washington/29/2009 (H1N1)) virus expressing wild type enzyme by NA-star substrate based chemiluminescent assay; format: functional
[3] = test system: Influenza A virus; assay: Ratio of IC50 for influenza A (A/Washington/29/2009 (H1N1)) virus harboring neuraminidase H275Y mutant to IC50 for influenza A (A/Washington/29/2009 (H1N1)) virus expressing wild type enzyme by NA-star substrate based chemiluminescent assay; format: functional
In short: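 Chemiluminescent NA inhibition in MES 26 mM/CaCl2 4 mM buffer, pH 6.0. […] Luminescence read for 0.1 s. IC50 from the fit y = Vmax·{1 − [x/(K + x)]}, mean of ≥3 experiments. Ratio is the H275Y variant IC50 over the pandemic wild-type reference IC50.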

[4] = test system: Influenza A virus; assay: Ratio of IC50 for influenza A (A/Singapore/57/2009 (H1N1)) virus harboring neuraminidase H275Y mutant to IC50 for influenza A (A/Washington/29/2009 (H1N1)) virus expressing wild type enzyme by MUNANA substrate based fluorometric assay; format: functional
In short: (§2)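 Fluorometric NA inhibition in MES/CaCl2 buffer, pH 6.0. Virus preincubated 30 min at 37°C with ten half-log inhibitor dilutions (0.03–1,000 nM final), then MUNANA (100 μM final) added for 30 min at 37°C. Stopped with 0.1 M glycine in 25% ethanol, pH 10.7. Read at ex 365/em 450 nm. IC50 curve-fitted, mean of ≥3 experiments. Ratio is variant IC50 over wild-type reference IC50.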

[5] = test system: Influenza A virus; assay: Ratio of IC50 for influenza A (A/Singapore/91/2009 (H1N1))virus harboring neuraminidase H275Y mutant to IC50 for influenza A (A/Washington/29/2009 (H1N1)) virus expressing wild type enzyme by MUNANA substrate based fluorometric assay; format: functional; in short: as §2
[6] = test system: Influenza A virus; assay: Antiviral activity against influenza A (A/Hong Kong/2369/2009 (H1N1)) virus harboring neuraminidase H275Y mutant after 16 to 18 hrs by fetuin substrate based colorimetric assay; format: functional, organism-based
In short: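 Colorimetric NA inhibition with fetuin substrate. Virus was diluted in NA-Star buffer (26 mM MES, 4 mM CaCl2, pH 6.0) to give OD549 of 0.4–0.8 after 18 h. It was preincubated with ten half-log inhibitor dilutions (0.03–1,000 nM final) for 1 h at 37°C, then with fetuin (5.5 mg/ml final) for 16–18 h at 37°C. Released sialic acid was read at 549 nm after periodate/TBA reaction and butanol extraction. IC50 came from a Vmax·[1−x/(K+x)] fit, mean of ≥2 experiments.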

[7] = test system: Influenza A virus; assay: Ratio of IC50 for influenza A (A/Hong Kong/2369/2009 (H1N1)) virus harboring neuraminidase H275Y mutant to IC50 for influenza A (A/Washington/29/2009 (H1N1)) virus expressing wild type enzyme by MUNANA substrate based fluorometric assay; format: functional
[8] = test system: Influenza A virus; assay: Ratio of IC50 for influenza A (A/Montana/02/2009 (H1N1)) virus harboring neuraminidase H275Y mutant to IC50 for influenza A (A/Washington/29/2009 (H1N1)) virus expressing wild type enzyme by fetuin substrate based colorimetric assay; format: functional
[9] = test system: Influenza A virus; assay: Ratio of IC50 for influenza A (A/Washington/29/2009 (H1N1)) virus harboring neuraminidase H275Y mutant to IC50 for influenza A (A/Washington/29/2009 (H1N1)) virus expressing wild type enzyme by fetuin substrate based colorimetric assay; format: functional; in short: as §1
[10] = test system: Influenza A virus; assay: Ratio of IC50 for influenza A (A/North Carolina/01/2009 (H1N1)) virus harboring neuraminidase H275Y mutant to IC50 for influenza A (A/Washington/29/2009 (H1N1)) virus expressing wild type enzyme by fetuin substrate based colorimetric assay; format: functional
[11] = test system: Influenza A virus; assay: Antiviral activity against influenza A (A/Washington/29/2009 (H1N1)) virus harboring neuraminidase H275Y mutant after 30 mins by MUNANA substrate based fluorometric assay; format: functional, organism-based
In short: (§3)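 Fluorometric NA inhibition with MUNANA (100 μM final). Titrated virus in NA-Star buffer (26 mM MES, 4 mM CaCl2, pH 6.0) was preincubated with ten half-log inhibitor dilutions (0.03–1,000 nM final) for 30 min at 37°C, then with substrate for 30 min at 37°C. The reaction was stopped with 0.1 M glycine in 25% ethanol, pH 10.7, and 4-methylumbelliferone was read at ex 365/em 450 nm. IC50 came from a Vmax·[1−x/(K+x)] fit, mean of ≥3 experiments.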

[12] = test system: Influenza A virus; assay: Ratio of IC50 for influenza A (A/Singapore/91/2009 (H1N1)) virus harboring neuraminidase H275Y mutant to IC50 for influenza A (A/Washington/29/2009 (H1N1)) virus expressing wild type enzyme by fetuin substrate based colorimetric assay; format: functional; in short: as §1
[13] = test system: Influenza A virus; assay: Ratio of IC50 for influenza A (A/New York/18/2009 (H1N1)) virus harboring neuraminidase H275Y mutant to IC50 for influenza A (A/Washington/10/2008 (H1N1)) virus expressing wild type enzyme by NA-star substrate based chemiluminescent assay; format: functional
[14] = test system: Influenza A virus; assay: Ratio of IC50 for influenza A (A/North Carolina/02/2009 (H1N1)) virus harboring neuraminidase H275Y mutant to IC50 for influenza A (A/Washington/10/2008 (H1N1)) virus expressing wild type enzyme by fetuin substrate based colorimetric assay; format: functional
[15] = test system: Influenza A virus; assay: Antiviral activity against influenza A (A/Singapore/57/2009 (H1N1)) virus harboring neuraminidase H275Y mutant after 30 mins by NA-star substrate based chemiluminescent assay; format: functional, organism-based
In short: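 Titrated virus in NA-Star buffer (26 mM MES, 4 mM CaCl2, pH 6.0) was preincubated with ten half-log inhibitor dilutions (0.03–1,000 nM final) for 30 min at 37°C, then with substrate for 30 min at room temperature. Accelerator solution was added and luminescence read for 0.1 s. IC50 came from a Vmax·[1−x/(K+x)] fit, mean of ≥3 experiments.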

[16] = test system: Influenza A virus; assay: Antiviral activity against influenza A (A/Osaka/180/2009 (H1N1)) virus harboring neuraminidase H275Y mutant after 30 mins by MUNANA substrate based fluorometric assay; format: functional, organism-based; in short: as §3
[17] = test system: Influenza A virus; assay: Ratio of IC50 for influenza A (A/Osaka/180/2009 (H1N1)) virus harboring neuraminidase H275Y mutant to IC50 for influenza A (A/Washington/29/2009 (H1N1)) virus expressing wild type enzyme by MUNANA substrate based fluorometric assay; format: functional

| SMILES | Ratio IC50 [1] | Ratio IC50 [2] | Ratio IC50 [3] | Ratio IC50 [4] | Ratio IC50 [5] | IC50 [6] [nM] | Ratio IC50 [7] | Ratio IC50 [8] | Ratio IC50 [9] | Ratio IC50 [10] | IC50 [11] [nM] | Ratio IC50 [12] | Ratio IC50 [13] | Ratio IC50 [14] | IC50 [15] [nM] | IC50 [16] [nM] | Ratio IC50 [17] |
| --- | --- | --- | --- | --- | --- | --- | --- | --- | --- | --- | --- | --- | --- | --- | --- | --- | --- |
| CCC(CC)[C@H](NC(C)=O)[C@@H]1[C@H](O)[C@@H](C(=O)O)C[C@H]1NC(=N)N [PERAMIVIR ANHYDROUS] | 398 | 93 | 89 | 609 | 1 | 162 | 641 | 111 | 332 | 140 | 150 | 1 | 1 | 1 | 11.8 | 97.6 | 488 |
| C/C=C\[C@@H]1C[C@H](C(=O)O)N[C@H]1[C@@H](NC(C)=O)[C@](C)(CCC)OC | 3 | 3 | 5 | 3 | 1 | 3.56 | 3 | 2 | 2 | 2 | 1.76 | 1 | 1 | 1 | 1.06 | 2.44 | 5 |
